These results are taken from the array DNA melting data of Ke et al. (doi:10.1101/2024.01.08.574731).

Data set [1] can be described thus: folding enthalpy; higher = less favourable; fluorescence melt of hairpins on a sequencing array, two-state fit. The conditions noted are these: sodium 0.088 M. Put shortly: (§1)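 Folding enthalpy and melting temperature come from bootstrapped two-state fits to Cy3 fluorescence of library hairpins carrying annealed Cy3 and quencher oligos on a sequenced MiSeq flow cell. Imaging was done in 50 mM Na-HEPES pH 8.0, 25 mM NaCl, stepping by 2.5 °C up to 60 °C, and signals were normalised to pre-quench Cy3 and to control constructs. Results of four replicates were combined by inverse variance, and fitted temperatures were raised by 9.35 °C to match UV melts.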

The nature of data set [2]: melting temperature; fluorescence melt of hairpins on a sequencing array, two-state fit, raised by 9.35 °C to match UV melts. Conditions: sodium 0.088 M. The gist of the method: as §1

For the sequence GCGGGCCGCCGC ((((....)))), in data set [1], the folding enthalpy is -15.5 kcal/mol. In data set [2], the Tm came to 61.5 °C.

As to GCGGGCGAAAGCCGCCGC ((((((....)))..))), the folding enthalpy in data set [1] is -11.3 kcal/mol. Moreover, the Tm in data set [2] came to 61.7 °C.

Consider GCGGGCGAAAGCCGTCGC ((((((....)))..))), for which, in data set [1], the folding enthalpy is -17.3 kcal/mol. For the same sequence, the Tm in data set [2] was determined as 54.5 °C.

As to GCGGGCGGCCGC ((((....)))), the folding enthalpy in data set [1] was -42 kcal/mol. The Tm in data set [2] worked out at 59.1 °C.

Take GCGGGCGTCCGC ((((....)))): the folding enthalpy in data set [1] was -23.6 kcal/mol. The Tm in data set [2] was determined as 58.6 °C.

With GCGGGCTCGAAAGAGCGC (((..(((....)))))), the folding enthalpy in data set [1] is -10.2 kcal/mol. Moreover, the Tm in data set [2] was found to be 55 °C.

For the sequence GCGGGGATCCGC ((((....)))), the folding enthalpy in data set [1] is -19.9 kcal/mol. In data set [2], the Tm stood at 68.9 °C.

For GCGGGGCGAAAGCACAGC ((.(.((....)).).)), in data set [1], the folding enthalpy is -31.8 kcal/mol. The Tm in data set [2] turned out to be 65.4 °C.

Turning to GCGGGGCGAAAGCCAAGC ((..(((....)))..)), the folding enthalpy in data set [1] is -27.7 kcal/mol. Also, in data set [2], the Tm was 65 °C.

GCGGGGCGAAAGCCAGGC ((..(((....)))..)): in data set [1], the folding enthalpy is -17.5 kcal/mol. Besides, in data set [2], the Tm came out at 59.1 °C.

As for GCGGGGCGAAAGCCGAGC ((..(((....)))..)), the folding enthalpy in data set [1] is -24.9 kcal/mol. Also, in data set [2], the Tm was determined as 66.2 °C.

For the sequence GCGGGGCGCCGC ((((....)))), the folding enthalpy in data set [1] was -14.7 kcal/mol. Also, the Tm in data set [2] was 66.1 °C.

For the sequence GCGGGGGGAAACCCCCAC (.(((((....))))).), the folding enthalpy in data set [1] was -11.2 kcal/mol. Besides, the Tm in data set [2] was 46 °C.

Regarding GCGGGGGGAAACCCCTGC ((.((((....)))).)), the folding enthalpy in data set [1] was -31.9 kcal/mol. The Tm in data set [2] stood at 61.9 °C.

Take GCGGGGGGAAACTCCCGC (((((.(....).))))): the folding enthalpy in data set [1] was -33.8 kcal/mol. In addition, in data set [2], the Tm was 68.4 °C.

GCGGGGTTCCGC ((((....)))): the folding enthalpy in data set [1] is -18.7 kcal/mol. Also, in data set [2], the Tm turned out to be 61.1 °C.

Take GCGGGTGGAAACACCCAC (.(((((....))))).): in data set [1], the folding enthalpy was -11.5 kcal/mol. Besides, the Tm in data set [2] was determined as 48.7 °C.

For the sequence GCGGGTGGAAACGCCTGC ((.((.(....).)).)), the folding enthalpy in data set [1] was -28 kcal/mol. For the same sequence, in data set [2], the Tm stood at 51.7 °C.

On to GCGGTACGAAAGTAACGC (((.(((....))).))), for which the folding enthalpy in data set [1] was -38.8 kcal/mol. Further, the Tm in data set [2] stood at 67.7 °C.

For the sequence GCGGTAGGAAACTGTCGC (((..((....))..))), the folding enthalpy in data set [1] was -30.3 kcal/mol. Also, the Tm in data set [2] was 43.8 °C.

GCGGTATACCGC ((((....)))): the folding enthalpy in data set [1] is -27.4 kcal/mol. Also, in data set [2], the Tm turned out to be 60.7 °C.

Consider GCGGTATCGAAAGATCGC (((..(((....)))))), for which the folding enthalpy in data set [1] is -24.1 kcal/mol. Moreover, the Tm in data set [2] was determined as 47.1 °C.

With GCGGTCACCCGC ((((....)))), the folding enthalpy in data set [1] was -24.6 kcal/mol. In addition, in data set [2], the Tm came to 56.2 °C.

Consider GCGGTCCACCGC ((((....)))), for which the folding enthalpy in data set [1] was -26.2 kcal/mol. Also, the Tm in data set [2] stood at 68.5 °C.

Turning to GCGGTCCCCCGC ((((....)))), the folding enthalpy in data set [1] was -21.9 kcal/mol. Further, the Tm in data set [2] was found to be 57.7 °C.

Consider GCGGTCGAAAGACGCCGC ((((((....)))..))), for which, in data set [1], the folding enthalpy is -19.9 kcal/mol. In addition, the Tm in data set [2] was found to be 56.4 °C.

On to GCGGTCGCGAAAGCGCGC (((..(((....)))))), for which the folding enthalpy in data set [1] was -16.1 kcal/mol. For the same sequence, in data set [2], the Tm stood at 59.7 °C.

As for GCGGTCGGAAACGACCAC (.(((((....))))).), the folding enthalpy in data set [1] was -11.6 kcal/mol. Besides, in data set [2], the Tm came to 48.4 °C.

Take GCGGTCGTCCGC ((((....)))): the folding enthalpy in data set [1] was -31.1 kcal/mol. Also, the Tm in data set [2] amounted to 56.9 °C.

In the case of GCGGTCTCCGC ((((...)))), the folding enthalpy in data set [1] was -29.1 kcal/mol. The Tm in data set [2] stood at 56.3 °C.

In the case of GCGGTGACCGC ((((...)))), in data set [1], the folding enthalpy was -23.6 kcal/mol. The Tm in data set [2] worked out at 56.6 °C.

With GCGGTGAGCCGC ((((....)))), the folding enthalpy in data set [1] was -23 kcal/mol. In data set [2], the Tm was determined as 66.8 °C.

Take GCGGTGCCGAAAGGCCGC (((..(((....)))))): the folding enthalpy in data set [1] was -19.4 kcal/mol. Besides, the Tm in data set [2] amounted to 62.3 °C.

With GCGGTGCGAAAGCCACGC (((..((....))..))), the folding enthalpy in data set [1] is -19.8 kcal/mol. Moreover, in data set [2], the Tm is 61.5 °C.

Consider GCGGTGCGAAAGCCCTGC ((.(.((....)).).)), for which, in data set [1], the folding enthalpy is -21.2 kcal/mol. Further, the Tm in data set [2] was 49.5 °C.

GCGGTGCGAAAGCCGCGC (((..((....))..))): the folding enthalpy in data set [1] was -27.7 kcal/mol. For the same sequence, the Tm in data set [2] stood at 68.9 °C.

In the case of GCGGTGCGAAAGCTACGC (((..((....))..))), in data set [1], the folding enthalpy was -33.5 kcal/mol. For the same sequence, in data set [2], the Tm was 63.9 °C.

Turning to GCGGTGCGAAAGCTCTGC ((.(.((....)).).)), in data set [1], the folding enthalpy was -20.2 kcal/mol. Also, the Tm in data set [2] came to 54.3 °C.

In the case of GCGGTGCGAAAGCTTCGC (((..((....))..))), in data set [1], the folding enthalpy was -16.4 kcal/mol. Further, in data set [2], the Tm came to 58.2 °C.
